Drawing on ChEMBL document CHEMBL1153887, “Cyclocondensation reaction of heterocyclic carbonyl compounds. Part XIII: synthesis and cytotoxic activity of some 3,7-diaryl-5-(3,4,5-trimethoxyphenyl)pyrazolo[4,3-e][1,2,4]triazines” (Eur J Med Chem, 2009), this text covers IC50 for 34 molecules.

pIC50: −log10 of the molar value.

Test [1] has as its system CCRF-CEM. Nature of the test: Cytotoxicity against human daunorubicin-resistant CEM cells after 72 hrs by MTT assay. Type of test: cell-based. The essentials:
(§1)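 Cells seeded at 2500–30,000 cells/well and left 24 h at 37 °C, 5% CO₂, then fourfold dilution series in duplicate for 72 h. MTT for 4 h, formazan dissolved in 10% SDS (pH 5.5), OD read at 540 nm against controls. Mean of three independent experiments.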
A general note: Formazan colour is commonly taken as a measure of viable cells.

In a further test the test system is A549. Nature of the test: Cytotoxicity against human A549 cells after 72 hrs by MTT assay. Type of test: functional, cell-based. The settings on record: A549, 72 h.
Test [2] deals with K562. Nature of the test: Cytotoxicity against human K562 cells after 72 hrs by MTT assay. Type of test: functional, cell-based. The settings on record: K562, 72 h.
The subject of test [3] is K562. Briefly: Cytotoxicity against human paclitaxel-resistant K562 cells after 72 hrs by MTT assay. Type of test: functional, cell-based. Conditions: K562, 72 h. An outline of the steps:
as §1

The test system of test [4] is CCRF-CEM. Nature of the test: Cytotoxicity against human CEM cells after 72 hrs by MTT assay. Type of test: cell-based.

As for `COc1cccc(N/N=C(\c2cc(OC)c(OC)c(OC)c2)c2nc(-c3ccc(Cl)cc3)n[nH]c2=O)c1`, the pIC50 was 3.88 in the test with CCRF-CEM [1]; 5.08 in the test on A549; 4.38 with K562 [2]; 4.58 with K562 [3]; 4.94 with CCRF-CEM [4].
On the same counts, the results for `COc1ccc(C(=O)N/C(=C/c2cc(OC)c(OC)c(OC)c2)C(=O)NN)cc1` are 3.83, 3.87, 3.76, 3.78 and 3.84.
The matching figures for `COc1cccc(N/N=C(\c2cc(OC)c(OC)c(OC)c2)c2nc(-c3cc(OC)c(OC)c(OC)c3)n[nH]c2=O)c1`: 3.85, 5.47, 3.95, 4.66 and 5.11.
In the case of `COc1ccc(-c2nnc3c(n2)c(-c2cc(OC)c(OC)c(OC)c2)nn3-c2ccccc2)cc1`, the pIC50 in the test with CCRF-CEM [1] is 3.94; in the test with A549, 4.10; in the test with K562 [2], 3.78; with K562 [3], 3.69; in the test with CCRF-CEM [4], 3.94.
As for `COc1cc(-c2nn(-c3ccccc3)c3nnc(-c4ccccc4)nc23)cc(OC)c1OC`, the pIC50 with CCRF-CEM [1] was 3.97; in the test with A549, 4.06; with K562 [2], 3.77; in the test with K562 [3], 3.67; in the test on CCRF-CEM [4] it was 3.96.
On the same counts, the results for `COc1ccc(-c2nnc3c(n2)c(-c2cc(OC)c(OC)c(OC)c2)nn3-c2cccc(OC)c2)cc1` are 3.74, 3.91, 3.94, 3.76 and 4.26.
Consider `COc1cc(/C(=N\Nc2ccc(Cl)cc2)c2nc(-c3ccc(Cl)cc3)n[nH]c2=O)cc(OC)c1OC`, for which the pIC50 in the test on CCRF-CEM [1] was 4.42; in the test on A549, 5.42; in the test on K562 [2] it was 4.99; in the test with K562 [3], 4.90; in the test on CCRF-CEM [4], 5.12.
`COc1ccc(N/N=C(\c2cc(OC)c(OC)c(OC)c2)c2nc(-c3ccc(Cl)cc3)n[nH]c2=O)cc1`: the pIC50 was 5.04 with CCRF-CEM [1]; 5.63 in the test with A549; 5.12 in the test with K562 [2]; 5.08 with K562 [3]; 5.02 in the test on CCRF-CEM [4].
Turning to `COc1cc(/C(=N\Nc2ccccc2)c2nc(-c3ccccc3)n[nH]c2=O)cc(OC)c1OC`, the pIC50 was 4.74 in the test on CCRF-CEM [1]; 5.15 in the test with A549; 4.94 in the test with K562 [2]; 4.71 in the test with K562 [3]; 4.97 with CCRF-CEM [4].
As to `COc1cc(-c2nn(-c3ccccc3)c3nnc(-c4ccc(Cl)cc4)nc23)cc(OC)c1OC`, the pIC50 was 3.95 in the test on CCRF-CEM [1]; 3.89 in the test with A549; 3.66 with K562 [2]; 3.65 with K562 [3]; 4.94 in the test with CCRF-CEM [4].
On to `COc1cccc(-n2nc(-c3cc(OC)c(OC)c(OC)c3)c3nc(-c4ccccc4)nnc32)c1`, for which the pIC50 with CCRF-CEM [1] is 4.00; in the test on A549, 6.21; in the test on K562 [2] it was 3.93; with K562 [3], 3.80; in the test on CCRF-CEM [4] it was 5.08.
Turning to `COc1cc(/C(=N\Nc2ccc(Cl)cc2)c2nc(-c3ccccc3)n[nH]c2=O)cc(OC)c1OC`, the pIC50 in the test with CCRF-CEM [1] was 4.33; with A549 it was 5.07; in the test with K562 [2], 4.92; in the test on K562 [3], 4.42; with CCRF-CEM [4], 4.60.
Turning to `COc1cc(/C=C(/NC(=O)c2cc(OC)c(OC)c(OC)c2)C(=O)NN)cc(OC)c1OC`, the pIC50 with CCRF-CEM [1] was 3.90; in the test with A549, 3.99; in the test on K562 [2] it was 3.80; in the test on K562 [3], 3.82; in the test with CCRF-CEM [4], 3.91.
The matching figures for `COc1ccc(-n2nc(-c3cc(OC)c(OC)c(OC)c3)c3nc(-c4cc(OC)c(OC)c(OC)c4)nnc32)cc1`: 3.93, 4.12, 4.18, 3.79 and 4.43.
On to `COc1cc(-c2nn(-c3ccc(Cl)cc3)c3nnc(-c4ccc(Cl)cc4)nc23)cc(OC)c1OC`, for which the pIC50 in the test with CCRF-CEM [1] is 3.90; with A549, 3.81; with K562 [2] it was 3.72; in the test on K562 [3], 3.65; in the test with CCRF-CEM [4], 4.16.
The matching figures for `COc1cc(-c2nn(-c3ccc(Cl)cc3)c3nnc(-c4ccccc4)nc23)cc(OC)c1OC`: 3.81, 4.24, 3.60, 3.76 and 3.82.
Take `COc1ccc(-c2nnc3c(n2)c(-c2cc(OC)c(OC)c(OC)c2)nn3-c2ccccc2OC)cc1`: the pIC50 is 3.92 with CCRF-CEM [1]; 5.18 with A549; 3.75 with K562 [2]; 3.81 in the test on K562 [3]; 3.98 in the test with CCRF-CEM [4].
`COc1cc(Cc2nc(-c3ccc(Cl)cc3)n[nH]c2=O)cc(OC)c1OC`: the pIC50 in the test with CCRF-CEM [1] is 4.84; in the test with A549 it was 4.80; with K562 [2] it was 5.02; in the test with K562 [3], 4.61; with CCRF-CEM [4], 4.89.
Turning to `COc1ccc(-c2n[nH]c(=O)c(/C(=N/Nc3cccc(OC)c3)c3cc(OC)c(OC)c(OC)c3)n2)cc1`, the pIC50 was 3.88 in the test on CCRF-CEM [1]; 3.60 in the test on A549; 3.79 in the test with K562 [2]; 3.60 with K562 [3]; 4.16 in the test on CCRF-CEM [4].
In the case of `COc1cc(Cc2nc(-c3ccccc3)n[nH]c2=O)cc(OC)c1OC`, the pIC50 in the test with CCRF-CEM [1] was 5.49; in the test on A549, 5.46; with K562 [2], 5.93; with K562 [3], 5.41; with CCRF-CEM [4] it was 5.57.
The matching figures for `COc1cccc(-n2nc(-c3cc(OC)c(OC)c(OC)c3)c3nc(-c4ccc(Cl)cc4)nnc32)c1`: 3.97, 5.54, 3.72, 3.66 and 4.26.
As for `COc1ccc(-c2nnc3c(n2)c(-c2cc(OC)c(OC)c(OC)c2)nn3-c2ccc(Cl)cc2)cc1`, the pIC50 was 3.93 in the test with CCRF-CEM [1]; 3.95 in the test on A549; 3.69 in the test with K562 [2]; 3.63 with K562 [3]; 3.94 in the test with CCRF-CEM [4].
With `COc1ccccc1-n1nc(-c2cc(OC)c(OC)c(OC)c2)c2nc(-c3cc(OC)c(OC)c(OC)c3)nnc21`, the pIC50 in the test on CCRF-CEM [1] was 3.90; in the test on A549, 4.82; in the test on K562 [2], 3.74; with K562 [3] it was 3.81; with CCRF-CEM [4], 3.90.
As to `COc1ccc(-n2nc(-c3cc(OC)c(OC)c(OC)c3)c3nc(-c4ccc(Cl)cc4)nnc32)cc1`, the negative-log IC50 (pIC50) in the test with CCRF-CEM [1] is 3.86; with A549 it was 3.95; with K562 [2], 3.61; in the test with K562 [3], 3.60; in the test with CCRF-CEM [4], 3.65.
On the same counts, the results for `COc1ccc(-c2n[nH]c(=O)c(/C(=N/Nc3ccccc3)c3cc(OC)c(OC)c(OC)c3)n2)cc1` are 4.40, 4.63, 4.74, 4.50 and 5.01.
In the case of `COc1cc(Cc2nc(-c3cc(OC)c(OC)c(OC)c3)n[nH]c2=O)cc(OC)c1OC`, the pIC50 in the test with CCRF-CEM [1] was 3.89; in the test on A549, 3.93; in the test on K562 [2], 4.09; in the test with K562 [3], 3.86; with CCRF-CEM [4], 4.42.
For `COc1ccc(N/N=C(\c2cc(OC)c(OC)c(OC)c2)c2nc(-c3ccccc3)n[nH]c2=O)cc1`, the pIC50 was 5.02 in the test on CCRF-CEM [1]; 5.51 in the test on A549; 5.20 in the test with K562 [2]; 4.96 with K562 [3]; 5.38 in the test with CCRF-CEM [4].
The matching figures for `COc1ccc(-c2n[nH]c(=O)c(/C(=N/Nc3ccccc3OC)c3cc(OC)c(OC)c(OC)c3)n2)cc1`: 3.85, 3.60, 3.83, 3.60 and 4.26.
Take `COc1ccc(N/N=C(\c2cc(OC)c(OC)c(OC)c2)c2nc(-c3cc(OC)c(OC)c(OC)c3)n[nH]c2=O)cc1`: the pIC50 with CCRF-CEM [1] was 4.46; in the test on A549, 5.47; with K562 [2] it was 4.73; with K562 [3], 5.05; in the test with CCRF-CEM [4], 5.24.
With `COc1cc(N/N=C(\c2cc(OC)c(OC)c(OC)c2)c2nc(-c3cc(OC)c(OC)c(OC)c3)n[nH]c2=O)cc(OC)c1OC`, the pIC50 in the test with CCRF-CEM [1] was 3.80; with A549, 3.79; in the test on K562 [2], 4.03; in the test on K562 [3] it was 3.93; in the test with CCRF-CEM [4], 4.27.
As for `COc1cc(/C(=N\Nc2ccccc2)c2nc(-c3ccc(Cl)cc3)n[nH]c2=O)cc(OC)c1OC`, the pIC50 in the test on CCRF-CEM [1] is 4.42; with A549 it was 4.66; in the test with K562 [2] it was 4.76; with K562 [3], 4.48; with CCRF-CEM [4] it was 4.97.
Take `COc1cccc(-n2nc(-c3cc(OC)c(OC)c(OC)c3)c3nc(-c4cc(OC)c(OC)c(OC)c4)nnc32)c1`: the pIC50 is 3.96 in the test with CCRF-CEM [1]; 3.79 with A549; 3.79 with K562 [2]; 3.85 in the test with K562 [3]; 4.32 in the test on CCRF-CEM [4].
As to `COc1cc(/C=C(/NC(=O)c2ccc(Cl)cc2)C(=O)NN)cc(OC)c1OC`, the pIC50 was 3.89 with CCRF-CEM [1]; 3.79 in the test on A549; 3.78 in the test with K562 [2]; 3.76 in the test on K562 [3]; 3.87 with CCRF-CEM [4].
Turning to `COc1ccc(-n2nc(-c3cc(OC)c(OC)c(OC)c3)c3nc(-c4ccccc4)nnc32)cc1`, the pIC50 with CCRF-CEM [1] is 4.00; with A549, 4.41; in the test on K562 [2], 4.07; with K562 [3], 3.82; in the test on CCRF-CEM [4], 3.93.

What is called pIC50 is the IC50 on a negative log10 scale, so that one unit is a factor of ten. Read a high pIC50 as a low IC50.
